# What was measured:
# [1] = Agonist activity at human GABA alpha-1-beta-2-gamma-2s receptor expressed in Xenopus oocytes by two electrode voltage-clamp assay; assay type: functional, cell-based; conditions: Oocyte
# [2] = Displacement of [3H]muscimol from GABAA receptor in rat brain membrane; assay type: cell membranes
# Outline: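 Native GABAA receptor affinity was measured by [3H]muscimol binding to rat brain membranes. Ki was calculated from pKi; ≥3 experiments in duplicate.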
# [3] = Agonist activity at human GABAC rho 1 receptor expressed in HEK293 cells by FMP assay; assay type: functional, cell-based; conditions: for EC50: Homo sapiens, HEK293
# [4] = Agonist activity at GABAC rho 1 receptor expressed in tsA-201 cells by FMP assay; assay type: functional, cell-based; conditions: Homo sapiens, tsA201
# [5] = Agonist activity at human GABAC rho 1 receptor expressed in HEK293 cells by Whole-cell patch-clamp technique relative to GABA; assay type: functional
# Outline: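 HEK293 cells cotransfected with human ρ1 plus GFP (Targefect) and recorded 20-72 h later by whole-cell patch clamp at -60 mV, 20-22 °C. Bath solution: 140 mM NaCl, HEPES, pH 7.35. Agonists applied by gravity-fed multibarrel perfusion. Hill equation fitted to obtain EC50, nH and Imax; maximal response as % of GABA; ≥5 cells.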
# [6] = Agonist activity at human GABAC rho 1 receptor expressed in HEK293 cells by FMP assay relative to GABA; assay type: functional
# Outline: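 Stable human ρ1 HEK293 clone kept in 1 mg/mL G-418 and plated on poly-D-lysine plates for 16-24 h. Dye loading for 30 min at 37 °C in HBSS + 20 mM HEPES pH 7.4. Emission at 560 nm (excitation 530 nm) recorded before and up to 1 min after agonist. Concentration-response curves built from maximal responses; Rmax given as % of GABA; duplicates, ≥3 experiments.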
# [7] = biological target: GABA A receptor alpha-1/beta-2/gamma-2 (Rattus norvegicus); assay: Agonist activity at GABA alpha-1-beta-2-gamma-2 receptor expressed in HEK293 cells by Whole-cell patch-clamp technique
# [8] = Agonist activity at GABAC rho 1 receptor S168T mutant expressed in tsA-201 cells by FMP assay; assay type: functional, cell-based; conditions: Homo sapiens, tsA201
# [9] = Agonist activity at human GABAC rho 1 receptor expressed in HEK293 cells by Whole-cell patch-clamp technique; assay type: functional, cell-based
# [10] = cells; assay type: functional, cell-based; conditions: HEK293
# [11] = Agonist activity at GABAC rho 1 receptor expressed in tsA-201 cells by FMP assay relative to GABA; assay type: functional, Homo sapiens
# Outline: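 Human ρ1 (WT) transiently expressed in tsA-201 cells via Polyfect, plated on poly-D-lysine plates 16-24 h post-transfection and assayed next day. Cells loaded with membrane potential dye in HBSS + 20 mM HEPES pH 7.4, 30 min at 37 °C. Fluorescence read (ex 530/em 560 nm) before and up to 1 min after agonist addition. Rmax expressed as % of GABA maximal response; ≥3 experiments in duplicate.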
# [12] = Antagonist activity at human GABAc rho 1 receptor expressed in HEK293 cells by FMP assay; assay type: functional, cell-based
# Outline: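 Stable HEK293 line expressing human ρ1 (selected under G-418). Antagonist included with the loading dye in HBSS/20 mM HEPES pH 7.4 for 30 min at 37 °C, then agonist added. Fluorescence (ex 530/em 560 nm) read up to 1 min. Ki from inhibition curves by the Cheng-Prusoff relation using agonist concentration and EC50; duplicates, at least three experiments.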
# [13] = Agonist activity at GABAC rho 1 receptor S168T mutant expressed in tsA-201 cells by FMP assay relative to GABA; assay type: functional, Homo sapiens
# Outline: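 tsA-201 cells transiently transfected with human ρ1 Ser168Thr cDNA, plated on poly-D-lysine after 16-24 h and assayed the next day. Cells loaded with membrane potential dye in HBSS/20 mM HEPES pH 7.4 for 30 min at 37 °C. Fluorescence (ex 530/em 560 nm) read up to 1 min after agonist addition. Rmax given as % of GABA maximum at the same receptor; duplicates, at least three experiments.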
# [14] = Agonist activity at rat GABA alpha-1-T129S-beta-2-gamma-2 receptor mutant expressed in HEK293 cells by Whole-cell patch-clamp technique relative to GABA; assay type: functional
# Outline: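 Rat α1(Thr129Ser) with β2 and γ2S (1:1:2) transiently co-transfected with a GFP plasmid into HEK293 cells; whole-cell patch-clamp 20-72 h after transfection at 20-22 °C, clamp usually -60 mV, extracellular solution pH 7.35. Agonist applied by perfusion pipette. Hill-equation fit gives EC50 and Imax; maximal response as % of GABA maximum; at least five cells.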
SMILES,Ki [2] [µM],EC50 [3] [µM],EC50 ([4]; read-out: EC50) [µM],EC50 ([4]; read-out: Log EC50 (converted)) [µM],RUmax [6] [%],EC50 ([8]; read-out: EC50) [µM],RUmax [11] [%],other results
O=C(O)Cc1c[nH]c(Cl)n1,> 100,,,,,,,EC50 [1]: > 1000 µM
Cc1nc(CC(=O)O)c[nH]1,> 100,> 1000,,,,,,
Cc1[nH]cnc1CC(=O)O,67,22,11,10,95,> 1000,106,RUmax [5]: 66%; EC50 [7]: > 1000 µM; EC50 [1]: > 1000 µM; EC50 ([9]; read-out: EC50): 31 µM; EC50 ([9]; read-out: Log EC50 (converted)): 31.6 µM; EC50 ([10]; read-out: EC50): > 1000 µM; Log Ki [2]: -4.2
O=C(O)Cc1[nH]cnc1-c1ccccc1,> 100,420,140,158,98,> 3000,131,EC50 [1]: > 1000 µM
Cc1cccc(-c2nc[nH]c2CC(=O)O)c1,> 100,> 1000,,,,,,
CC1N=C(CC(=O)O)C(c2ccccc2)=N1 (stereo unspecified),> 100,> 1000,,,,,,EC50 [1]: > 1000 µM
Cc1ccccc1-c1nc[nH]c1CC(=O)O,> 100,> 1000,,,,,,
Cc1ccc(-c2nc[nH]c2CC(=O)O)cc1,> 100,240,220,200,111,> 3000,127,
O=C(O)Cc1[nH]cnc1I,> 100,> 1000,,,,,,
O=C(O)Cc1[nH]cnc1-c1ccc(F)cc1,> 100,210,330,316,115,> 3000,94,
O=C(O)Cc1[nH]c(Cl)nc1-c1ccccc1,> 100,> 1000,,,,,,
O=C(O)Cc1c[nH]c(-c2ccccc2)n1,> 100,> 1000,,,,,,
CP(=O)(O)C1=CCNCC1,,,,,,,,Ki ([3]; hek293): 1.3 µM
Oc1noc2c1CCNC2 [GABOXADOL],,,,,,,,Ki [12]: 100 µM; Log Ki [12]: -4
NCCCC(=O)O [GAMMA-AMINOBUTYRIC ACID],,,,,100,,100,RUmax [13]: 100%; RUmax [5]: 100%; RUmax [14]: 100%
O=C(O)Cc1c[nH]cn1 [IMIDAZOLE ACETIC ACID],0.65,13,5.5,5.01,32,100,37,RUmax [13]: 10%; RUmax [5]: 7.5%; EC50 ([9]; read-out: EC50): 5.5 µM; EC50 ([9]; read-out: Log EC50 (converted)): 5.5 µM; RUmax [14]: 39%; EC50 ([10]; read-out: EC50): 20 µM; EC50 ([10]; read-out: Log EC50 (converted)): 20 µM; Log Ki [2]: -6.2
O=C(O)C1=CCNCC1 [ISOGUVACINE],,67,,,97,,,
NCc1cc(O)no1 [MUSCIMOL],,2.2,0.62,0.631,101,24,104,RUmax [13]: 96%; EC50 ([8]; read-out: Log EC50 (converted)): 25.1 µM

# From ChEMBL document CHEMBL1148721 (J Med Chem, 2007)
